Rows were chosen to be rich in hits. Some 3.8% of all compounds tested hit in one or more screens of this group.
KCNK9 inh = human KCNK9 channel inhibition | Q9NPC2 | HEK293 KCNK9, FluxOR thallium flux fluorescence; active compounds read low | B-score at 10 µM | 310,000 tested, 1.2% active;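 active means ratio B-score over 3 SD below the library mean, with starting fluorescence within 5 SD of its mean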;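 further: negative B-score means less thallium flux so channel inhibition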
Target sequence (Q9NPC2 whole entry, looked up): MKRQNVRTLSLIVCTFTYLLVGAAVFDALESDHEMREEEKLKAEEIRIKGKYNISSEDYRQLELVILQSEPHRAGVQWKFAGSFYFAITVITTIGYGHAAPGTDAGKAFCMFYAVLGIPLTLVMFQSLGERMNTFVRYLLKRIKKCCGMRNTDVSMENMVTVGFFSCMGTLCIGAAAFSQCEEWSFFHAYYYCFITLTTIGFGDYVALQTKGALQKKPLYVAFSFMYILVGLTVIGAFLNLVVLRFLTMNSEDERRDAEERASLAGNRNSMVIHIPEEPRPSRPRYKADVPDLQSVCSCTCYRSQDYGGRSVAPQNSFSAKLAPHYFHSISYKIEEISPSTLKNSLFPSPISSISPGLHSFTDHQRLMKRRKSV
KCNK3 inh = human KCNK3 channel inhibition, primary screen; AID 602410; B-score at 10 µM; O14649; 340,000 tested, 0.84% active; CHO-KCNK3 thallium flux, FluxOR fluorescence; active compounds read low;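 active means B-score under library mean minus 4 SD, starting fluorescence ratio at most library mean plus 5 SD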;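 further: more negative B-score means stronger inhibition of thallium flux through KCNK3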
Target sequence (O14649 whole entry, looked up): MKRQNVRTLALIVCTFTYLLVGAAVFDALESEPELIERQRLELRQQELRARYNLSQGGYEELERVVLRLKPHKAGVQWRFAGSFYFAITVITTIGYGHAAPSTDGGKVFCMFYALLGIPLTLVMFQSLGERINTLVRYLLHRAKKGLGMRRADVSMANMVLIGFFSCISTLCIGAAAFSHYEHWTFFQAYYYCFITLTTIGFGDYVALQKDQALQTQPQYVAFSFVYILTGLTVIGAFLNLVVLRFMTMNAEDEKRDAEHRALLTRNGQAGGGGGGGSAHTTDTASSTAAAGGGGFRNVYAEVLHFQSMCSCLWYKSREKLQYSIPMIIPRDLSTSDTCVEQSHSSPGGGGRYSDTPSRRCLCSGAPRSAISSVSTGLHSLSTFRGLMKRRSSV
KCNQ1 inh = blocks the human KCNQ1 potassium channel; 310,000 tested, 1.3% active; AID 2642; P51787; CHO-K1 KCNQ1, FluxOR thallium flux fluorescence; active compounds read high; B-score at 10 µM;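 active means compounds whose thallium flux B-score, printed positive for inhibition, exceeds three library SD while starting fluorescence stays within three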;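 further: channel opened by potassium depolarization with thallium stimulus after 20 min compound exposure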
Kir21 inh = inhibitors of mouse Kir2.1 inward-rectifier potassium channel; 310,000 tested, 0.85% active; B-score at 10 µM; P35561; HEK293-Kir2.1, FluxOR thallium flux fluorescence; active compounds read low; AID 1672;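 active means fluorescence ratio B-score at or below minus 3 SD of library scores, with starting-brightness B-score within 2 SD, cut at about -4.2 in these data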;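 further: channel flux triggered by added potassium and thallium sulfate stimulus; B-score of peak minus minimum fluorescence over baseline after thallium stimulus; more negative B-score means stronger Kir2.1 block with less thallium influx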
KCNQ1 act = potentiators or activators of human KCNQ1 potassium channel. 310,000 tested, 0.35% active. B-score at 10 µM. P51787. CHO-K1 KCNQ1, thallium flux FluxOR fluorescence; active compounds read high;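 active means fluorescence ratio B-score, a plate-corrected score, at least three library SD, with initial intensity B-score within 5 SD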
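Assay system: stable KCNQ1 CHO-K1 line; medium: assay buffer, equal DMSO in all wells; timing: 90 min dye loading and 20 min compound exposure, both at room temperature; technique: kinetic FluxOR thallium fluorescence, 10-s 1-Hz baseline, 110-s post-stimulus read; read-out basis: B score of baseline-normalized fluorescence ratio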
hERG protect = hERG (human) protection from proarrhythmic block; 310,000 tested, 0.51% active; CHO-hERG, FluxOR thallium flux, dofetilide IC70 present; activation (rescue from dofetilide block), less the hit threshold, % at 10 µM; Q12809;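 active means activation above the mean of controls blocked by dofetilide plus 5 SD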;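 further: thallium influx through hERG after potassium depolarization seen as dye fluorescence rise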
KCNQ1 block val = human KCNQ1 channel inhibition, validation assay; shares compounds with KCNQ1 inh; KCNQ1 cell line, FluxOR thallium flux fluorescence; inhibition, % at 10 µM; 1,600 tested, 93% active; AID 588353;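 active means primary screen active, with duplicate mean exceeding buffer control mean plus 3 SD of buffer wells, cut at about 28% in these data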;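 further: 0% = buffer control ratio and 100% = XE991 inhibitor control ratio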
CHO KCNQ1 ctr = KCNQ1 inhibitor counter-screen hit in parental CHO cells. 1,600 tested, 21% active. fluorescence ratio (Tl flux) at 10 µM. parental CHO-K1, FluxOR thallium flux fluorescence ratio; active compounds read low; zero means no signal rise above baseline. AID 588366. shares compounds with KCNQ1 inh;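 active means mean of duplicate thallium-flux fluorescence ratios in parental host cells more than 5 SD below the buffer control mean, cut at about 0.38 in these data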;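 further: ratio is peak minus minimum fluorescence divided by baseline fluorescence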
KCNQ1 ephys val = blocks human KCNQ1 current in automated patch clamp | shares compounds with KCNQ1 inh | KCNQ1-CHO cells | calls only at 10 µM | 490 tested, 20% active | AID 624120;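 active means KCNQ1 current drop exceeding 3 SD of negative control wells, seen in both duplicate runs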;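 further: steady state current during a 2 s step from -80 to +40 mV; negative values mean current inhibition and positive values mean potentiation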
KCNQ2 spec = selectivity of KCNQ1 inhibitors: inhibition of rat KCNQ2 channel | shares compounds with KCNQ1 inh | 1,600 tested, 71% active | KCNQ2 cells, FluxOR thallium flux fluorescence | inhibition, % at 10 µM | AID 651746;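 active means mean percent inhibition of the KCNQ2 thallium signal more than 5 SD above the buffer-only control wells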;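 further: KCNQ2 expressed in CHO cells; 0% = buffer control wells and 100% = XE-991 inhibitor control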
KCNQ1 KCNE1 spec = human KCNQ1/KCNE1 inhibition in KCNQ1 specificity screen; shares compounds with KCNQ1 inh; KCNQ1/KCNE1 cells, FluxOR thallium flux fluorescence; inhibition, % at 10 µM; 1,600 tested, 77% active; AID 652147;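 active means mean percent inhibition of duplicate wells above the buffer-only control mean plus 3 SD of those controls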;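 further: 0% = buffer only wells and 100% = XE-991 inhibitor control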
KCNK9 block conf = human KCNK9 inhibitor confirmation | 4,900 tested, 43% active | HEK293 KCNK9 cells, FluxOR thallium flux fluorescence | inhibition, % at 10 µM | AID 492992 | shares compounds with KCNK9 inh;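 active means thallium signal inhibited by more than 5 SD of the compound-free buffer control wells, on both duplicate plates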;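 further: 0% = assay buffer control wells without compound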
Kir21 sel = mouse Kir2.1 off-target activity of KCNK9 modulators. shares compounds with KCNK9 inh. Kir2.1 cells, FluxOR thallium flux fluorescence. inhibition, % at 10 µM. 4,900 tested, 4% active;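 active means thallium signal drop more than 5 SD beyond the mean of the no-compound control wells, seen in both duplicate plates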;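 further: signal is fluorescence rise after thallium addition divided by baseline fluorescence; plate controls were assay buffer only for no effect and full block by chlorpromazine control for full effect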
HEK293 Tl ctr = non-induced cell nonspecific activity of KCNK9 modulators; shares compounds with KCNK9 inh; non-induced KCNK9-HEK293, FluxOR thallium flux; inhibition, % at 10 µM; 4,900 tested, 40% active; AID 492997;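 active means thallium signal drop beyond 5 SD of the untreated control mean, on both duplicate plates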;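 further: plate controls were buffer only IC0 wells for no effect and SID17386958 at its maximal inhibitory level for full effect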
KCNK3 inh conf = confirmation of human KCNK3 two-pore domain potassium channel inhibitors. shares compounds with KCNK3 inh. CHO-KCNK3 thallium flux, FluxOR fluorescence; 0% buffer, 100% carvedilol maximal block. ratio percent of control, % at 10 µM. 2,400 tested, 99% active. AID 651638;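 active means ratio percent of control, averaged over triplicates, above buffer control mean plus 5 SD, cut at about 64% in these data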;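 further: ratio is the fluorescence rise from min to max over baseline after thallium stimulus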
KCNK3 noninduced = activity in cells without induced KCNK3 expression; shares compounds with KCNK3 inh; non-induced KCNK3 parental cells, FluxOR thallium flux; active compounds read low; thallium flux ratio (lower = more inhibition) at 10 µM; 2,400 tested, 40% active; AID 651747;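 active means thallium flux ratio, averaged over three wells, more than 5 SD below the buffer control mean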;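 further: host cells are CHO cells without KCNK3 induction; ratio is peak minus trough fluorescence over baseline then normalized to buffer controls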
* hit, by the source's call; i = inactive; . = no result given; + = active, no number.

SMILES	KCNK9 inh	KCNK3 inh	KCNQ1 inh	Kir21 inh	KCNQ1 act	hERG protect	KCNQ1 block val	CHO KCNQ1 ctr	KCNQ2 spec	KCNQ1 KCNE1 spec	KCNK3 inh conf	KCNK3 noninduced	others
c1ccc(Nc2scc(-c3ccccc3)[n+]2Cc2ccco2)cc1	i	i	i	-0.02	i	-14	.	.	.	.	.	.
CCN(CC)CCNC(=O)c1ccc(NC(=O)c2c(C)nn(-c3ccc(F)cc3)c2Cl)cc1	i	i	i	0.17	i	-8	.	.	.	.	.	.
O=C(OCc1ccccn1)c1ccc(COc2ccc3ccccc3c2)o1	-7*	-10*	8*	0.05	i	-31	148*	0.35*	121%*	+	122*	0.15*
Cc1ccc(C)c(NC(=O)CN(C)C(=O)c2ccc(-n3cncn3)c([N+](=O)[O-])c2)c1	i	i	i	0.28	i	-9	.	.	.	.	.	.
Brc1ccc(Oc2ncc(CN3CCN(c4ccccc4)CC3)s2)cc1	i	i	i	-0.84	i	-2	.	.	.	.	.	.	KCNK9 block conf=i;Kir21 sel=i;HEK293 Tl ctr=i
O=C(Nc1ccccc1Cl)c1sccc1-c1ccccc1	-9.7*	i	6*	-0.1	i	-5	+	0.35*	i	i	.	.	KCNK9 block conf=34%*;Kir21 sel=i;HEK293 Tl ctr=30%*
CCn1nccc1C(=O)Nc1cc(Cl)cc(Cl)c1	-6.7*	i	6*	0.51	i	-10	31*	0.55	i	i	.	.
Cn1ncc(Cl)c1C(=O)N1CCN(c2ccc(Cl)c(Cl)c2)CC1	-10*	i	12*	0.38	i	-20	120*	0.43	98%*	87%*	.	.	KCNQ1 ephys val=i;KCNK9 block conf=42%*;Kir21 sel=i;HEK293 Tl ctr=26%*
O=C(OCC(=O)N(C1CCCCC1)C1CCCCC1)c1ccccc1O	-9.4*	i	7*	0.96	i	-7	116*	0.4	124%*	179%*	.	.	KCNQ1 ephys val=+;KCNK9 block conf=37%*;Kir21 sel=i;HEK293 Tl ctr=24%*
Cc1onc(-c2ccccc2)c1C(=O)OCCOc1cccc(Cl)c1	i	-14*	7*	0.13	i	-9	86*	0.42	86%*	150%*	90*	i
COc1ccc(S(=O)(=O)N2CCC(C(=O)N[C@H](C(=O)N3CCCC3)C(C)C)CC2)cc1	i	i	i	-0.21	i	-9	.	.	.	.	.	.
CC1=NN(c2ccccc2)C(=O)/C1=C/c1cccs1	i	i	i	-0.33	i	-9	.	.	.	.	.	.
CCc1ccc(CN(C)C(=O)c2cc(COc3cccc4cnccc34)on2)cc1	-10*	-14*	11*	1.6	i	-14	160*	0.33*	132%*	+	127*	0.15*	KCNK9 block conf=i;Kir21 sel=i;HEK293 Tl ctr=i
CN(C)S(=O)(=O)c1ccc(N2CCCC2)c(C(=O)Nc2ccccc2OC(F)F)c1	i	i	i	0.18	i	-8	.	.	.	.	.	.	KCNK9 block conf=i;Kir21 sel=i;HEK293 Tl ctr=i
CCC(c1nnnn1CCOC)N1CCN(Cc2ccccc2)CC1 (stereo unspecified)	i	i	i	0.66	i	-9	.	.	.	.	.	.
COc1ccccc1C/C(N)=N/OC(=O)COc1ccc(C)cc1C	i	i	i	-1.9	i	-12	.	.	.	.	.	.	KCNK9 block conf=i;Kir21 sel=i;HEK293 Tl ctr=i
COc1ccccc1NC(=O)c1cc2cc(Br)ccc2cc1O	i	-8.8*	9*	1.7	i	-22	126*	0.45	97%*	107%*	135*	0.11*	KCNQ1 ephys val=i
O=C(c1ccccc1)c1ccc2cc(O)ccc2c1	i	i	i	2.5	i	-13	.	.	.	.	.	.	KCNK9 block conf=i;Kir21 sel=i;HEK293 Tl ctr=i
Cc1cccc2nc(-c3cccnc3)c(NCCC(C)C)n12	-9.1*	-10*	11*	-0.64	i	4.9*	139*	0.37*	119%*	157%*	141*	0.13*	KCNK9 block conf=37%*;Kir21 sel=i;HEK293 Tl ctr=36%*
CCC1CN(C(=O)NCc2cccc(OC)c2)c2ccccc2O1 (stereo unspecified)	i	i	i	-0.72	i	-2	.	.	.	.	.	.	KCNK9 block conf=i;Kir21 sel=i;HEK293 Tl ctr=i
O=C(CSCc1cnn(-c2ccccc2)c1-n1cccc1)NCc1cccs1	i	i	7*	-6.3*	i	-7	64*	0.5	i	102%*	.	.	KCNK9 block conf=i;Kir21 sel=i;HEK293 Tl ctr=i
CC(C)NC(=O)c1sc(=S)n2c1[nH]c(=O)c1ccc(C(=O)NCCc3ccc(Cl)cc3)cc12	i	-18*	16*	3.7	i	-10	102*	0.35*	81%*	174%*	93*	i
COc1ccc(NC(=O)CN2CCN(C3c4ccccc4-c4ccccc43)CC2)c(OC)c1	-17*	i	8*	-0.51	i	-11	60*	0.42	79%*	98%*	.	.	KCNK9 block conf=38%*;Kir21 sel=i;HEK293 Tl ctr=34%*
O=C(c1ccccc1)c1cc(Cl)ccc1N1C(=O)C=CC1=O	.	i	.	.	.	.	.	.	.	.	.	.

Screens deposited in PubChem by Johns Hopkins Ion Channel Center.
